# From PubChem
# MC4R antagonist = blocks human MC4R cAMP signaling. inhibition, % at 6.5 µM. MC4R-expressing cells, MTII-stimulated cAMP, LANCE TR-FRET. P32245. hit rate 0.48% among 360,000. AID 540295;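 active = inhibition above its plate's cutoff, the mean of tested wells on that plate plus 3 SD, cut at about 29% in these data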;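 also: 0% = Melanotan II alone and 100% = Melanotan II plus saturating MCL0020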
#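 Assay system: human MC4R-expressing U2OS cells; reagent: Melanotan II stimulation of cells; dosing: 6.5 µM single dose; timing: compound 30 min, challenge 1 h, detection 1 h; signal: TR-FRET cAMP assay; replicates: one well per compound, no replicates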
# TLR9-MyD88 inh = blocks human TLR9 binding to MyD88; CHO BLA complementation TLR9-MyD88, CCF4 FRET ratio; inhibition, % at 4.98 µM; hit rate 0.21% among 340,000;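 active = inhibition above the mean over all tested compounds plus 3 SD, cut at about 21% in these data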;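 also: 0% = DMSO only wells and 100% = clavulanate BLA inhibitor control wells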
# Target sequence (Q99836 whole entry, looked up): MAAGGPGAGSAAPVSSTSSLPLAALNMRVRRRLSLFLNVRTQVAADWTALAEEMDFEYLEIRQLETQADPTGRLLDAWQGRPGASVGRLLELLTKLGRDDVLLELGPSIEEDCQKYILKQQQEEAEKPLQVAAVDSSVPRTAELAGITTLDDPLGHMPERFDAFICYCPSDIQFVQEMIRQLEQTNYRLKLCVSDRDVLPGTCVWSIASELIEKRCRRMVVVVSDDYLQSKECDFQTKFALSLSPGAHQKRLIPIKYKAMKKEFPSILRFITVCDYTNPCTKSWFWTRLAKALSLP
# Target sequence (Q9NR96 whole entry, looked up): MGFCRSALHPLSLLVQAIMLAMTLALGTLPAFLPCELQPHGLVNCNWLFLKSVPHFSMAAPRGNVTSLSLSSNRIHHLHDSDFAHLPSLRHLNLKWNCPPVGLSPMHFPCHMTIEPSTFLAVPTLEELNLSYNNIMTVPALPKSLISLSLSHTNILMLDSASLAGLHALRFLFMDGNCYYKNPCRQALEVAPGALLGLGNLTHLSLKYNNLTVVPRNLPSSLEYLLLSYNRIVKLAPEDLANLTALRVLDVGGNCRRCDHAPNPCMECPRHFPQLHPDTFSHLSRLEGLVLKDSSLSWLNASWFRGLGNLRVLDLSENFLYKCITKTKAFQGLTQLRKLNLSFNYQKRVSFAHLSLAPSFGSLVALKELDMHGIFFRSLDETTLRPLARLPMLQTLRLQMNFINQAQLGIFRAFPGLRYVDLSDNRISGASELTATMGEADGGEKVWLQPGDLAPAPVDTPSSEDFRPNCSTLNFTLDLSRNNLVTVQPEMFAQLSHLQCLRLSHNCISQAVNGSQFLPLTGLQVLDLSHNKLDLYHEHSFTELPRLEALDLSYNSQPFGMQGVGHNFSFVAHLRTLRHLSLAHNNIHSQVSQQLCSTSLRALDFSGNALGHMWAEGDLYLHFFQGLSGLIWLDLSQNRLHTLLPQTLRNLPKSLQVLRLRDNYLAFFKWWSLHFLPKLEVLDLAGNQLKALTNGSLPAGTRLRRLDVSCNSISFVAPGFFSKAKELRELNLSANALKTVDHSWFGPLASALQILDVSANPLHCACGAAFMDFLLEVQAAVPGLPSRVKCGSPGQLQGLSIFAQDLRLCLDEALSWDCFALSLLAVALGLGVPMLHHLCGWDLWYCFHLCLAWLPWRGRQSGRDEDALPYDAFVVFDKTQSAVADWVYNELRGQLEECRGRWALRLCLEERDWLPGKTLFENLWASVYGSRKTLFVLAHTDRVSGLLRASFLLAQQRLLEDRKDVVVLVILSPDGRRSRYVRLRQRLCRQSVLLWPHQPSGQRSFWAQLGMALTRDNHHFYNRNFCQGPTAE
# TLR4 MyD88 comp = inhibitors of human TLR4-MyD88 binding. O00206+Q99836. HeLa CL3-4 TLR4/MyD88 BLA complementation, FRET ratio. inhibition, % at 8.4 µM. hit rate 0.18% among 200,000. AID 861; in the data active = inhibition above about 25%;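 also: 0% = vehicle and 100% = reference inhibitor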
# MC4R ag barr = activates human MC4R beta-arrestin recruitment | hit rate 0.98% among 360,000 | P32245 | AID 540308 | activation, % at 8.9 µM | U2OS MC4R beta-arrestin complementation, luminescence; percent of melanotan II response, DMSO zero;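 active = activation above a per-plate cutoff, the mean activation of sample wells on that plate plus 3 SD, cut at about 8% in these data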
# MIN6 prolif = MIN6 beta-cell proliferation induction; MIN6 cells proliferation, ATPlite luminescence, 48 h; cells starved in 0.2% serum; 100% = growth in 10% serum; proliferation, % at 10 µM; hit rate 0.29% among 330,000;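 active = compounds whose signal lies at least 3.5 SD above the mean of all wells on their plate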;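 also: 0% = DMSO-treated cells in low-serum medium and 100% = 10% serum control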
# NOD2 RIPK2 PPI = inhibitors of human NOD2-RIPK2 interaction. O43353. CHO BLA complementation NOD2-RIPK2, CCF4 ratio. inhibition, % at 4.98 µM. hit rate 0.38% among 360,000; in the data active = inhibition above about 21%;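 also: 0% = vehicle only and 100% = reference blocker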
# U2OS cAMP counter = counter-screen for MC4R antagonists: nonselective cAMP signaling inhibitors | shares compounds with MC4R antagonist | parental U2OS, forskolin cAMP, LANCE TR-FRET | inhibition, % at 6.5 µM | AID 602193 | hit rate 26% among 1,600;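 active = mean inhibition over triplicates above the low-control well mean plus 3 SD, set per campaign, cut at about 13% in these data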;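 also: signal is single emission at 671 nm which falls as cellular cAMP rises; 0% = forskolin-stimulated wells and 100% = buffer without forskolin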
# MC4R cAMP antag = human MC4R cAMP antagonism confirmation; shares compounds with MC4R antagonist; MC4R-expressing cells, MTII-stimulated cAMP, TR-FRET; inhibition, % at 6.5 µM; hit rate 27% among 1,600; AID 602195; in the data active = inhibition above about 29%;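 also: 0% = agonist stimulated wells alone and 100% = agonist stimulated wells plus saturating reference antagonist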
# * = called active by the depositor; x = not tested or not shown. Rows were chosen to be rich in hits. Some 2.1% of all compounds tested hit in one or more screens of this group.
SMILES,MC4R antagonist,TLR9-MyD88 inh,TLR4 MyD88 comp,MC4R ag barr,MIN6 prolif,NOD2 RIPK2 PPI,U2OS cAMP counter,MC4R cAMP antag
CCc1ccc(OCC(=O)NC(NC(=S)Nc2ccccc2OC)C(Cl)(Cl)Cl)cc1 (configuration not stated),38*,-1,7,4,-5,3,1,27
Cc1cc(C(=O)CSc2nnnn2C)c(C)n1CCc1ccc(Cl)cc1,6,-9,1,1,0,9,x,x
COC(=O)c1sccc1NC(=S)Nc1ccc(F)cc1F,30*,-8,6,1,0,-10,-1,-19
CC(CNC(=O)c1ccccc1Cl)c1ccccc1 (configuration not stated),8,-3,x,0,-1,2,x,x
COC(=O)Nc1ccc(S(=O)(=O)N2CCC(C(=O)NCc3ccc4c(c3)OCO4)CC2)cc1,-6,4,x,0,3,3,x,x
CCC(=O)OC1(C(C)=O)CCC2C3CCC4=CC(=O)CCC4(C)C3CCC21C (configuration not stated),4,-8,x,0,x,3,x,x
CCn1c(SCC(=O)N2CCC(C)CC2)nc2c(c1=O)SC(C)C2 (configuration not stated),6,-2,x,-2,2,-3,x,x
Cc1ccc(NC(=O)c2cncc(Br)c2)cc1S(=O)(=O)N(C)C,29*,-2,-10,2,-2,4,6,-3
C#CC(=O)N(c1ccc(OC)c(OC)c1)C(C(=O)NC1CCCC1)c1cccs1 (configuration not stated),62*,4,16,10*,-5,4,-36,63*
CS(=O)(=O)c1ccc(C(=O)NCCN2C(=O)S/C(=C\c3cccnc3)C2=O)cc1[N+](=O)[O-],32*,15,-4,-2,-6,2,18*,33*
COc1cc(-c2[nH]ncc2CN2CCN(Cc3cccs3)CC2)cc(OC)c1OC,16,6,5,0,-2,-4,x,x
O=C(CSc1n[nH]c(-c2ccccc2O)n1)N1CCOCC1,30*,-7,-4,5,-5,0,1,-5
COc1cccc(CC2(CO)CCCN(Cc3ccc(C)s3)C2)c1 (configuration not stated),0,0,5,0,-4,-12,x,x
CCN(C(=O)COC(=O)c1ccc(S(=O)(=O)N2CCCc3ccccc32)cc1)C1CCS(=O)(=O)C1 (configuration not stated),30*,-7,-6,-2,-2,-12,3,-5
CCC(=O)Nc1cc(-c2cc3ccccc3oc2=O)ccc1OC,8,8,1,-1,-2,5,x,x
Cc1ccc(N2C(=O)c3cccc([N+](=O)[O-])c3C2=O)cc1C,42*,-5,4,-1,-3,-17,23*,45*
COc1cccc(Nc2nc(-c3sc(N)nc3C)cs2)c1,16,-3,11,4,0,-9,x,x
O=C(CCC(=O)c1ccc(F)cc1)OC1CCOC1=O (configuration not stated),33*,-4,1,0,0,-3,21*,37*
O=C(CCN1CCCC1Cc1ccccc1)c1ccc2c(c1)OCCO2 (configuration not stated),36*,-1,-5,-3,-7,17,16*,35*
Cc1ccc([C@H]2C[C@H](n3cc(C4CC4)nn3)[C@@H](O)CN2CC2CCCCC2)cc1,7,-9,x,1,x,-6,x,x
CC(C)Cn1c([N+](=O)[O-])nc2c1c(=O)[nH]c(=O)n2C,17,1,x,0,-4,5,x,x
CCC(c1ccccc1)c1nnc(NC(=O)c2ccco2)s1 (configuration not stated),6,x,x,1,2,-12,x,x
CN(CC(=O)Nc1ccc(Cl)cc1)C(=O)Cn1[nH]c(=O)c2ccccc2c1=O,-7,-1,x,-1,2,-9,x,x
O=S(=O)(NCC1CCCO1)c1cnc(Cl)c(Br)c1 (configuration not stated),29*,5,22,-3,-5,3,19*,43*
O=[N+]([O-])c1cc(S(=O)(=O)N2CCCC2)ccc1N/N=C/c1ccncc1,-4,-9,-5,-1,-2,-4,x,x
SMILES,MC4R antagonist,TLR9-MyD88 inh,TLR4 MyD88 comp,MC4R ag barr,MIN6 prolif,NOD2 RIPK2 PPI,U2OS cAMP counter,MC4R cAMP antag
CC(=O)N(c1ccccc1C)C1CCCC1,1,-11,1,-2,1,-3,x,x
O=C(CN1C(=O)CNC1=O)Nc1ccc(Cl)cc1,12,-4,x,-2,-1,-2,x,x
O=C(Nc1ccccc1Cl)c1cccc(COc2cc(Cl)ccc2Cl)c1,5,-9,-13,7,-1,-2,x,x
CC(=O)Oc1ccc(N2C(=O)C3C4C=CC(CO)(O4)C3C2=O)cc1 (configuration not stated),-6,11,1,-2,0,9,x,x
CCOC(=O)c1c(NC(=S)Nc2ccccc2)sc2c1CC(C)(C)SC2,35*,0,-20,-4,-2,2,2,16
Cc1ccc(-n2nc(-c3ccc(OC(F)(F)F)cc3)cc2N)cc1C,29*,x,x,4,-1,-7,4,8
COC(=O)CNC(c1ccccc1)c1cc(Br)ccc1N (configuration not stated),31*,-9,x,2,-2,-6,-1,3
Cc1cc(=O)oc2cc(OCC3CC(c4ccc(Cl)cc4)=NO3)ccc12 (configuration not stated),12,-11,8,0,0,-2,x,x
CN(Cc1ccccc1)C(=C(Cl)Cl)/C(=C1/NCCN1C)[N+](=O)[O-],39*,5,0,-1,0,11,2,3
CC(Sc1nnc(C2CC2)n1Cc1ccccc1)C(=O)N1CCNC1=O (configuration not stated),4,2,x,-3,1,2,x,x
Cc1noc(C)c1CSCC(=O)NCCN1C(=O)S/C(=C\c2ccccc2F)C1=O,-1,5,x,0,-4,-8,x,x
O=C(O)c1cccc(-n2c(/C=C/c3ccccc3)nc3ccccc3c2=O)c1,12,-10,x,0,-1,5,x,x
Cc1cc(=O)[nH]c(SCC(=O)N2CCN(S(=O)(=O)c3ccccc3)C2)n1,7,3,-11,-3,-1,-2,x,x
O=C(O)C12CC3CC(C1)CC(n1ncc(NCc4ccccc4)c(Cl)c1=O)(C3)C2,32*,-9,-2,2,-2,-5,-1,-10
O=C(Nc1nnc(C2CCCC2)s1)C1CCN(S(=O)(=O)c2ccc(Cl)cc2)CC1,30*,-1,2,1,-2,-3,0,-3
